The values below come from ChEMBL document CHEMBL3286109, “Structure-activity relationship studies of indole-based compounds as small molecule HIV-1 fusion inhibitors targeting glycoprotein 41” (J Med Chem, 2014).

Series [1] is described as follows: Cytotoxicity against human PBMC assessed as inhibition of cell viability by MTS assay. The series is classed as cell-based. Conditions: read-out: TC50 (the source's name).
Series [2] concerns Human immunodeficiency virus 1. The series is described as follows: Antiviral activity against HIV-1 00UG_D26830M4 subtype D infected in human PBMC assessed as reverse transcriptase activity after 6 days by microtiter plate-based assay. Format: functional, organism-based. Conditions: Human immunodeficiency virus 1, 00UG_D26830M4 subtype D, 144 h. Put shortly: (§1)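 PBMCs from screened donors, Ficoll-purified, stimulated with 4 μg/mL phytohemagglutinin, kept in 20 U/mL IL-2; cells from two donors pooled, 5 × 10^4 cells/well.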

For series [3], the system named is Human immunodeficiency virus 1. The series is described as follows: Antiviral activity against HIV-1 Ba-L subtype B infected in human PBMC assessed as reverse transcriptase activity after 6 days by microtiter plate-based assay. The following applies: Human immunodeficiency virus 1, Ba-L subtype B, 144 h. Format: functional, organism-based. The essentials:
as §1

A short description of series [4]: Therapeutic index, ratio of TC50 for human PBMC to EC50 for HIV-1 01CM0005BBY subtype CRF02_AG infected in human PBMC. Conditions: read-out: TI.
Series [5] in a line: Therapeutic index, ratio of TC50 for human PBMC to EC50 for HIV-1 00UG_D26830M4 subtype D infected in human PBMC. The following applies: read-out: TI.
A short description of series [6]: Therapeutic index, ratio of TC50 for human PBMC to EC50 for HIV-1 Ba-L subtype B infected in human PBMC. Conditions: read-out: TI.
The nature of series [7]: Therapeutic index, ratio of TC50 for human PBMC to EC50 for HIV-1 91DJ263 subtype CRF02_AG infected in human PBMC. Conditions: read-out: TI.
Series [8] deals with Human immunodeficiency virus 1. Put plainly: Antiviral activity against HIV-1 92UG001 subtype D infected in human PBMC assessed as reverse transcriptase activity after 6 days by microtiter plate-based assay. The following applies: Human immunodeficiency virus 1, 92UG001 subtype D, 144 h. The series is classed as functional, organism-based. Put shortly:
as §1

A short description of series [9]: Therapeutic index, ratio of TC50 for human PBMC to EC50 for HIV-1 92UG001 subtype D infected in human PBMC. The following applies: read-out: TI.
Series [10] can be described thus: Therapeutic index, ratio of TC50 for human PBMC to EC50 for HIV-1 02CM0015BBY subtype CRF02_AG infected in human PBMC. Conditions: read-out: TI.
Series [11] relates to Human immunodeficiency virus 1. The series is described as follows: Antiviral activity against HIV-1 02CM0015BBY subtype CRF02_AG infected in human PBMC assessed as reverse transcriptase activity after 6 days by microtiter plate-based assay. The series is classed as functional, organism-based. Conditions: Human immunodeficiency virus 1, 02CM0015BBY subtype CRF02_AG, 144 h. The essentials: as §1

In series [12] the test system is Human immunodeficiency virus 1. Put plainly: Antiviral activity against HIV-1 01CM0005BBY subtype CRF02_AG infected in human PBMC assessed as reverse transcriptase activity after 6 days by microtiter plate-based assay. Format: functional, organism-based. Conditions: Human immunodeficiency virus 1, 01CM0005BBY subtype CRF02_AG, 144 h. Put shortly: as §1
Series [13] deals with Human immunodeficiency virus 1. The series is described as follows: Antiviral activity against HIV-1 92BR014 subtype B infected in human PBMC assessed as reverse transcriptase activity after 6 days by microtiter plate-based assay. Format: functional, organism-based. Conditions: Human immunodeficiency virus 1, 92BR014 subtype B, 144 h. The essentials: as §1
Series [14] has as its system Human immunodeficiency virus 1. Put plainly: Antiviral activity against HIV-1 91DJ263 subtype CRF02_AG infected in human PBMC assessed as reverse transcriptase activity after 6 days by microtiter plate-based assay. The series is classed as functional, organism-based. The following applies: Human immunodeficiency virus 1, 91DJ263 subtype CRF02_AG, 144 h. The essentials: as §1

Series [15] is described as follows: Cytotoxicity against human MAGI-CCR5 cells assessed as inhibition of cell viability by MTS assay. The following applies: read-out: TC50 (the source's name). Format: cell-based.
Series [16] is described as follows: Cytotoxicity against human TZM-bl cells assessed as inhibition of cell viability by resazurin assay. The following applies: read-out: TC50 (the source's name).
Series [17] can be described thus: Binding affinity to HIV1 Envelope glycoprotein gp41 Fe(env2.0)3 using C18FL as probe by fluorescence assay. Also noted: species or system Human immunodeficiency virus 1.
Series [18] in a line: Inhibition of HIV1 HXB2 gp41-mediated cell-cell fusion between viral envelope-expressing human HL2/3 cells to human TZM-bl cells by luciferase reporter assay. The series is classed as cell-based. Conditions: Human immunodeficiency virus 1, HXB2, TZM-bl.
The subject of series [19] is Human immunodeficiency virus 1. The series is described as follows: Antiviral activity against HIV-1 Ba-L infected in human MAGI-CCR5 cells assessed as inhibition of viral replication after 48 hrs by chemiluminescence assay. The series is classed as functional, organism-based. Conditions: Human immunodeficiency virus 1, Ba-L, MAGI-CCR5, 48 h.
Series [20] is described as follows: Retardation factor of the compound using 50% EtOAc/hexanes as solvent system by silca gel chromatography. Format: physicochemical.
Series [21] deals with Human immunodeficiency virus 1. Put plainly: Antiviral activity against HIV-1 3B infected in human MAGI-CCR5 cells assessed as inhibition of viral replication after 48 hrs by chemiluminescence assay. The series is classed as functional, organism-based. The following applies: Human immunodeficiency virus 1, 3B, MAGI-CCR5, 48 h.
The nature of series [22]: Therapeutic index, ratio of TC50 for human PBMC to EC50 for HIV-1 92BR014 subtype B infected in human PBMC. The following applies: read-out: TI. The essentials: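 Human PBMC from screened donors were Ficoll-purified, stimulated with 4 μg/mL phytohemagglutinin, and kept in 20 U/mL IL-2. Cells from two donors were pooled at 5 × 10^4 cells/well and given nine serial compound dilutions in triplicate, then HIV-1 at a final MOI of about 0.1. TC50 was measured in parallel cultures by MTS viability. TI = TC50/EC50.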

Series [23] in a line: Retardation factor of the compound using 40% EtOAc/hexanes as solvent system by silca gel chromatography. The series is classed as physicochemical.

pEC50, pKi: −log10 of the molar value. Where only a bound is given, the exact number is not on record here.

As for enfuvirtide, the CC50 in series [1] is over 2000 nM. Moreover, the pEC50 in series [2] was 6.97; in [3] it was 8.12; in series [11] it was 7.77; in [13] it was under 5.70; in series [14] it was 6.92. In addition, the EC90 in series [2] is 195 nM; in [3], 23.6 nM; in series [8] it was 71.3 nM; in series [11] it was 43.4 nM; in series [12], 55.8 nM; in [13] it was over 2000 nM. Further, the EC90 in series [14] is 206 nM. In addition, the selectivity ratio is over 110 in series [4]; over 18.6 in series [5]; over 265 in series [6]; over 16.6 in [7]; over 36 in series [9]; over 118 in series [10].

`CCOC(=O)c1cccc(Cn2ccc3ccc(-c4ccc5ccn(Cc6cccc(C(=O)O)c6)c5c4)cc32)c1`: the CC50 was over 50000 nM in [1], 43000 nM in [15] and over 50000 nM in [16]. In addition, the pEC50 in series [2] was 6.41; in series [3], 6.39; in [8], 6.46; in series [18], 6.15; in series [19], 6.52; in [11] it was 6.43. The pEC50 is 6.47 in [12], 6.37 in series [13], 6.30 in series [21] and 6.46 in [14]. The EC90 in [2] was 570 nM; in [3], 590 nM; in series [8], 1000 nM; in [11] it was 560 nM; in series [12], 550 nM; in [13], 1230 nM. Moreover, in series [14], the EC90 is 580 nM. The selectivity ratio in [4] was over 147; in [5], over 128; in series [6], over 121; in series [7], over 141; in [9] it was over 141; in [10], over 137. For the same compound, the selectivity ratio in [22] is over 116. In series [17], this compound gave a pKi of 6.00. Moreover, the Rf in series [20] is listed as 0.48.

On to `COC(=O)c1cccc(Cn2ccc3ccc(-c4ccc5ccn(Cc6cccc(C(=O)O)c6)c5c4)cc32)c1`, for which, in series [23], the Rf worked out at 0.13. In addition, the figures for the CC50 in series [1], in series [15] and in series [16] were 11600 nM, 15000 nM and 53000 nM, respectively. Further, the pEC50 in [2] was 6.46; in [3], 6.44; in series [8], 6.40; in series [18], 6.70; in series [19], 6.70; in [11], 6.62. Also, the pEC50 in series [12] is 6.54; in series [13], 6.34; in series [21], 6.70; in series [14] it was 6.41. Moreover, the EC90 in series [2] turned out to be 580 nM; in [3], 630 nM; in [8] it was 990 nM; in series [11], 520 nM; in series [12], 540 nM; in series [13], 1430 nM. For the same compound, the EC90 in series [14] was determined as 920 nM. The selectivity ratio in series [4] was 39.3; in [5] it was 33.3; in series [6], 32.2; in series [7] it was 29.7; in series [9], 29.1; in series [10], 47.8. For the same compound, in [22], the selectivity ratio was 25.3. In series [17], the pKi was 6.22.

Take `COc1ccc(Cn2ccc3ccc(-c4ccc5c(ccn5Cc5cccc(C(=O)O)c5)c4)cc32)cc1`: the CC50 is 18000 nM in series [15] and over 100000 nM in series [16]. In [17], this compound had a pKi of 5.52. The pEC50 is 5.15 in series [18], 4.74 in [19] and 4.72 in series [21].

For the compound `COc1cccc(Cn2ccc3ccc(-c4ccc5ncn(Cc6cccc(C(=O)O)c6)c5c4)cc32)c1`, the CC50 in series [15] and in [16] was over 100000 nM each time. For the same compound, the pKi in series [17] was 5.22. Moreover, the pEC50 in series [18] was 4.47; in [19] it was 4.27; in [21], 4.24.

Consider `O=C(O)c1cccc(Cn2cnc3ccc(-c4ccc5cc[nH]c5c4)cc32)c1`, for which the CC50 in series [15] and in series [16] was over 100000 nM each time. The compound further gave a pKi in [17] of 4.96. Also, the negative logarithm of the EC50 (pEC50) in [18] is 4.85; in series [19], 4.39; in series [21] it was 4.44.

Take `O=C(O)c1cccc(Cn2ccc3ccc(-c4ccc5ccn(Cc6ccc(Oc7ccccc7F)cc6)c5c4)cc32)c1`: the CC50 in [15] and in series [16] was over 100000 nM each time. In [17], this compound showed a pKi of 5.02. The values for the pEC50 in series [18], in [19] and in series [21] were 5.09, 5.28 and 5.26, respectively.

`O=C(O)c1cccc(Cn2ccc3ccc(-c4ccc5cc[nH]c5c4)cc32)c1` came in with a Rf in series [23] of 0.13. The results for the CC50 in series [15] and in series [16] were over 50000 nM and over 100000 nM, respectively. In series [17], this compound had a pKi of 5.57. The pEC50 in [18] was 4.82; in [19], 4.22; in series [21], 4.33.

Regarding `COc1cc(Cn2ccc3ccc(-c4ccc5ccn(Cc6cccc(C(=O)O)c6)c5c4)cc32)cc(OC)c1`, the CC50 was determined as 49000 nM in series [15] and 93000 nM in series [16]. This compound also showed a pKi in [17] of 6.05. Besides, the pEC50 in [18] was 5.64; in series [19] it was 5.82; in series [21], 5.82.

Regarding `O=C(O)c1cccc(Cn2cnc3cc(-c4ccc5cc[nH]c5c4)ccc32)c1`, the CC50 in series [15] and in [16] was over 100000 nM each time. The pKi in [17] was 4.80. The pEC50 is 3.91 in series [18], under 4.00 in [19] and under 4.00 in [21].

`COc1ccc(Cn2ccc3cc(-c4ccc5c(ccn5Cc5cccc(C(=O)O)c5)c4)ccc32)cc1`: the CC50 was 55000 nM in series [15] and over 100000 nM in series [16]. This compound showed a pKi in [17] of 5.41. Besides, the pEC50 was 4.92 in series [18], 4.74 in series [19] and 4.70 in series [21].

In the case of `O=C(O)c1cccc(Cn2ccc3ccc(-c4ccc5ccn(Cc6cccc(C(=O)O)c6)c5c4)cc32)c1`, the CC50 in [15] and in [16] was over 100000 nM each time. In addition, the pKi in series [17] was 6.22. Moreover, the pEC50 in [18] was 4.92; in series [19], 4.24; in series [21], 4.17.
